Experiments:
[1] = system: TNF-α secretion by LPS-stimulated THP-1 cells; assay: TNF-α secretion assay in LPS-stimulated THP-1 cells; type: cell-based, human; conditions: for Suppression of TNF-α secretion (in words): 50 μg/ml, Figure 2; for inhibition at 100 µg/mL: Homo sapiens, THP-1, read-out: % Inhibition of TNF-α secretion
How it was run: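 THP-1 cells (RPMI-1640 with 0.05 mM 2-mercaptoethanol, 2 mM glutamine, 10% FBS) plated in log phase at 4 × 10^5/well. After 24 h, 50 nM PMA is added with test compound; after 24 h more, medium is replaced with compound-only medium. After 24 h, LPS 10 μg/ml is added, supernatants taken at 2 h, and human TNF-α measured by ELISA against the kit standard curve. Run in triplicate; % inhibition.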

IκB kinase (IKK) = conditions: kinase selectivity screening; cited from earlier work
[2] = system: PRAK (p38-regulated/activated kinase); conditions: kinase selectivity screening; cited from earlier work
[3] = system: MAPKAP-K3 (MAPK-activated protein kinase 3); conditions: kinase selectivity screening; cited from earlier work
[4] = system: DYRK1A (dual-specificity tyrosine-phosphorylated and regulated kinase 1A); conditions: kinase selectivity screening; cited from earlier work
Aurora B = conditions: kinase selectivity screening; cited from earlier work
[5] = system: LPS-induced lethality in mice; assay: LPS-induced endotoxic shock model; type: in vivo; conditions: for Protection from lethal dose of LPS (mortality/morbidity): 40 mg/kg ip pretreatment, 24 h observation
How it was run: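 C57 mice (8–12 weeks, 20–25 g, n = 8) get test compound i.p., then immediately a lethal i.p. LPS challenge. D-galactosamine (40 μg/g, as 4 μg/μL in DMSO) and E. coli LPS (0.25 μg/mouse, in 0.1 mL PBS with 1% BSA) are injected i.p. Controls get DMSO, then LPS. Mortality and morbidity are checked hourly for 24 h.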

LITAF = assay: Western blot of LITAF expression in cells; type: cell-based; conditions: Figure 6
THP-1 cells = assay: Cytotoxicity; type: cell-based, human; conditions: at concentrations active in the TNF-α secretion assay
[6] = system: TNF-α release from NIH3T3 cells; conditions: cited from earlier work
TNF-α release in mice = conditions: cited from earlier work
Solubility = type: physicochemical
[7] = Chemical stability in aqueous buffer; type: physicochemical
Mouse plasma stability = type: in vitro ADME
Caco-2 = Caco-2 permeability; type: in vitro ADME
[8] = Preliminary pharmacokinetic evaluation; type: in vivo, mice; conditions: for half-life: mouse, in vivo

In the case of `COC1=CC(=O)O[C@@H](/C=C/c2ccc3c(c2)OCO3)C1` [Compound 4, methysticin], the “Suppression of TNF-α secretion (in words)” value (shortened to “Suppression … (in words)”) [1] is reported as “essentially inactive”, the “Suppression … (in words)” value ([1]; listed as methysticin) is reported as “inactivity” and the inhibition at 100 µg/mL [1] is reported as 43%.
In the case of `COc1ccc(C=CC(=O)c2c(O)cc(OC)cc2OC)cc1` [Compound 8, flavokavain A], the “Inhibition of IKK” value (IκB kinase (IKK)) is listed as “inhibits”, the “Inhibition of PRAK” value [2] is listed as “inhibits” and the “Inhibition of MAPKAP-K3” value [3] is listed as “inhibits”. For the same compound, the “Inhibition of DYRK1A” value [4] was “inhibits” and the “Inhibition of Aurora B” value (Aurora B) was “inhibits”.
In the case of `COc1cc2c(cc1O)CC[n+]1cc3c(OC)c(OC)ccc3cc1-2.[I-]` [Jatrorrhizine iodide], the “Protection from lethal dose of LPS (mortality/morbidity)” value (from here on “Protection … (mortality/morbidity)”) [5] is reported as “render mice immune to endotoxic shock-mediated death” and the “Health of surviving animals” value ([5]; 40 mg/kg ip, after 24h) is reported as “poor health”.
In the case of `COC(=O)/C=C(\CC(O)c1ccc(-c2ccccc2)cc1)OC` (stereo not drawn) [Compound 16, (E)-Methyl 5-(biphenyl-4-yl)-5-hydroxy-3-methoxypent-2-enoate], the “Suppression of TNF-α secretion” value [1] is reported as no less than 50%, the “Dose response of TNF-α secretion suppression” value ([1]; Figure 5) is reported as “dose-responsive manner” and the inhibition at 100 µg/mL [1] is reported as 58%. The LITAF expression (LITAF) was “nearly ablated LITAF expression”.
`COC1=CC(=O)OC(c2ccc(-c3ccccc3)cc2)C1` (stereo not drawn) [Compound 15, 6-(Biphenyl-4-yl)-4-methoxy-5,6-dihydro-2H-pyran-2-one] showed an inhibition at 100 µg/mL [1] of -9%.
For `COC1=CC(=O)O[C@@H](CCc2ccc3c(c2)OCO3)C1` [Compound 3, dihydromethysticin], the “Suppression … (in words)” value [1] was “essentially inactive”, the “Suppression … (in words)” value ([1]; listed as dihydromethysticin) was “inactivity” and the inhibition at 100 µg/mL [1] was 37%.
In the case of `COC1=CC(=O)O[C@@H](CCc2ccccc2)C1` [Compound 2, dihydrokavain], the “Suppression … (in words)” value [1] is reported as “reproducibly active”, the “% Inhibition of TNF-α secretion” value ([1]; LPS-treated THP-1 cells, 100 μg/ml, replicates in parentheses) is reported as 95 (3) % and the “Survival rate at 24 h” value ([5]; 40 mg/Kg ip pretreatment) is reported as 30%. The “Delay in time of death compared to vehicle treated animals” value ([5]; 40 mg/Kg ip, animals that died) was “about a two hour delay”, the “Protection … (mortality/morbidity)” value [5] was “only partially protected” and the Cytotoxicity (THP-1 cells) was “did not show any cytotoxicity”. For the same compound, the “Inhibition of TNF-α release (in words)” value [6] was “lower activity” and the “Inhibition of TNF-α release in mice (in words)” value (TNF-α release in mice) was “most potent inhibitor”.
With `COC1=CC(=O)O[C@@H](/C=C/c2ccccc2)C1` [Compound 1, kavain] the “Suppression … (in words)” value [1] was “reproducibly active”, the inhibition at 100 µg/mL [1] was 98% and the LITAF expression (LITAF) was “evidently do not”. The “Protection … (mortality/morbidity)” value [5] was “no mortality or overt morbidity observed for at least 24 hours”, the solubility (Solubility; PBS buffer, pH 7, aqueous buffer) was greater than 500 µM and the “Solubility (in words)” value (Solubility; pH 7) was “highly soluble”. For the same compound, the “Chemical stability (in words)” value ([7]; aqueous buffer) was “good chemical stability”, the “Chemical Stability, degradation” value ([7]; at 1 hr, pH=7) was <10% degradation at 1 hr, pH=7 and the “Mouse plasma stability, remaining” value (Mouse plasma stability; at 2h, 5 μM dose) was 99% remaining at 2h (5 μM dose). The “Stability in plasma (in words)” value (Mouse plasma stability; mouse plasma) was “good chemical stability”, the “Caco-2 permeability, Papp(B→A)/Papp(A→B)” value (Caco-2) was “Papp(B→A)/Papp(A→B)=0.7” and the “Cell permeability (in words)” value (Caco-2; Caco-2 assay) was “high level of cell permeability”. The “Clearance (in words)” value ([8]; following dosing, mice) was “rapidly cleared”, the half-life ([8]; iv, 1 mg/kg) was less than 15 min and the half-life ([8]; po, 10 mg/kg) was less than 40 min. The Cytotoxicity (THP-1 cells) was “did not show any cytotoxicity”.

Reference: publication PMC2754715 (Chemical biology & drug design, 2009)
